Measurements as given in ChEMBL document CHEMBL4725350, “2-Oxaadamant-1-yl Ureas as Soluble Epoxide Hydrolase Inhibitors: In Vivo Evaluation in a Murine Model of Acute Pancreatitis” (J Med Chem, 2020).
Values after ≈ are worked out from the molar mass of the structure shown. Active and inactive are the calls of the source. The calls are words filed in the database; no cut-off is given here.

What was measured:
[1] = target: T1, Bifunctional epoxide hydrolase 2 (Mus musculus, UniProt P34914); assay: Inhibition of recombinant mouse soluble epoxide hydrolase using CMNPC as substrate preincubated for 5 mins followed by substrate addition and measured at 30 secs interval for 10 mins by fluorescence assay
T1 sequence (P34914 whole entry): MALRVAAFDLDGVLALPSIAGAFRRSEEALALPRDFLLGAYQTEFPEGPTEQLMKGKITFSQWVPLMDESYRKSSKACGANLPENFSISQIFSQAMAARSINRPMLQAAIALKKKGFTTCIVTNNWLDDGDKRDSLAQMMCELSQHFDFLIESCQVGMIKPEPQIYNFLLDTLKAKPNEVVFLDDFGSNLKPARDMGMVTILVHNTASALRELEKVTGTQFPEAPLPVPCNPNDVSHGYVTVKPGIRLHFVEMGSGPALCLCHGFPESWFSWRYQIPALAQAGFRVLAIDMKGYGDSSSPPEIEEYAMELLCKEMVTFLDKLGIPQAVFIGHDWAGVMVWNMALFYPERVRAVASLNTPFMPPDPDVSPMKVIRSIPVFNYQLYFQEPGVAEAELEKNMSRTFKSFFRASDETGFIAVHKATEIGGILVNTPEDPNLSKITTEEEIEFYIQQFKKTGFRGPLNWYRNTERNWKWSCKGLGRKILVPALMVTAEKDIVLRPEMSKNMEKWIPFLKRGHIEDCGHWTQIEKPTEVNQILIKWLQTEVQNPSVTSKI
Summary of the method: (§1)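 Purified recombinant enzyme was preincubated with inhibitor (0.4–100,000 nM final) for 5 min at 30 °C in 100 mM sodium phosphate, pH 7.4, with 0.1 mg/mL BSA and 1% DMSO. CMNPC was added at 5 μM final. 6-Methoxynaphthaldehyde fluorescence (ex 330/em 465 nm) was read every 30 s for 10 min. IC50 values are averages of three replicates.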

[2] = Cytotoxicity against human PBMC assessed as reduction in cell viability measured after 72 hrs by ATPlite assay; conditions: read-out: LC50 (the source's name)
THLE-2 = assay: Cytotoxicity against human THLE-2 cells assessed as reduction in cell viability measured after 72 hrs by ATPlite assay; assay type: cell-based; conditions: thle-2, 72 h, read-out: LC50 (the source's name)
Summary of the method: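 THLE-2 cells were grown in BEGM with 0.7 μg/mL phosphoethanolamine, 0.5 ng/mL EGF and 10% FBS, plated at 10,000 cells/well and left to adhere for 24 h. Cells were exposed to 0–100 μM final (1% DMSO) for 72 h at 37 °C, 5% CO2.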

[3] = Stability in human liver microsomes assessed as parent compound remaining measured after 60 mins in presence of NADPH by LC-MS/MS analysis; assay type: ADME, Microsome; conditions: read-out: Stabilty
Summary of the method: (§2)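 Compound is incubated at 37 °C with human, mouse or rat liver microsomes in 50 mM phosphate buffer pH 7.4. […] Samples at 0–60 min are quenched into acetonitrile; percent parent remaining at 60 min is reported. Testosterone is the positive control.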

[4] = Stability in mouse liver microsomes assessed as parent compound remaining measured after 60 mins in presence of NADPH by LC-MS/MS analysis; assay type: ADME, Microsome; conditions: read-out: Stabilty; summary of the method: as §2
[5] = Stability in rat liver microsomes assessed as parent compound remaining measured after 60 mins in presence of NADPH by LC-MS/MS analysis; assay type: ADME, Microsome; conditions: read-out: Stabilty; summary of the method: as §2
[6] = Selectivity ratio of inhibition of recombinant human CYP1A2 to IC50 for inhibition of recombinant mouse soluble epoxide hydrolase
[7] = target: Voltage-gated inwardly rectifying potassium channel KCNH2 (Homo sapiens, UniProt Q12809); assay: Inhibition of human ERG at 10 uM
[8] = target: T2, Bifunctional epoxide hydrolase 2 (Rattus norvegicus, UniProt P80299); assay: Inhibition of recombinant rat soluble epoxide hydrolase using CMNPC as substrate preincubated for 5 mins followed by substrate addition and measured at 30 secs interval for 10 mins by fluorescence assay; summary of the method: as §1
T2 sequence (P80299 whole entry): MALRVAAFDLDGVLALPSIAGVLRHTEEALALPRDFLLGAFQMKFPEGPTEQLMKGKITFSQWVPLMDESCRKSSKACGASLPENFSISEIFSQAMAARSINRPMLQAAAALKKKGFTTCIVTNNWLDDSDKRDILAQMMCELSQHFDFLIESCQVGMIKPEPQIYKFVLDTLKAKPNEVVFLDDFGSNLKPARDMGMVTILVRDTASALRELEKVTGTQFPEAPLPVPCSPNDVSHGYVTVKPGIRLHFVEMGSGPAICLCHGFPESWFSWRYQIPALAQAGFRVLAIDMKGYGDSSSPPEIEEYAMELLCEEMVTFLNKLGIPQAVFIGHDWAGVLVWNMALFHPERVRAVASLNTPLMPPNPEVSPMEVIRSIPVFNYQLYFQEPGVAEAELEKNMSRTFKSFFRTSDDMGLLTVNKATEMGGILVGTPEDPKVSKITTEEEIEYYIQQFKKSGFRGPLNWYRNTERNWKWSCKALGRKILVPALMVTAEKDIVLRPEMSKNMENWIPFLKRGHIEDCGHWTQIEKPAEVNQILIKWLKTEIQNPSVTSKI

AR-42J cell line [9] = assay: Protection against cerulein-induced pancreatic damage in rat AR42J cells assessed as reduction in IL-6 mRNA level at 60 uM preincubated for 1 hr followed by cerulein addition and measured after 8 hrs by Trisure-reagent based RT-PCR analysis; assay type: functional, cell-based; conditions: time 9.0 hrs
Summary of the method: (§3)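 Rat pancreatic acinar AR42J cells are exposed to 10 nM cerulein with or without inhibitor co-incubation at 60 μM. IL-6, TNF-α, CHOP and TRB3 mRNA levels are measured and compared with control and cerulein-only cells. Mean ± SEM, n = 5 per group.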

AR-42J cell line [10] = assay: Protection against cerulein-induced pancreatic damage in rat AR42J cells assessed as reduction in TNF-alpha mRNA level at 60 uM preincubated for 1 hr followed by cerulein addition and measured after 8 hrs by Trisure-reagent based RT-PCR analysis; assay type: functional, cell-based; conditions: time 9.0 hrs; summary of the method: as §3
AR-42J cell line [11] = assay: Protection against cerulein-induced pancreatic damage in rat AR42J cells assessed as reduction in CHOP mRNA level at 60 uM preincubated for 1 hr followed by cerulein addition and measured after 8 hrs by Trisure-reagent based RT-PCR analysis; assay type: functional, cell-based; conditions: time 9.0 hrs; summary of the method: as §3
AR-42J cell line [12] = assay: Protection against cerulein-induced pancreatic damage in rat AR42J cells assessed as reduction in TRB3 mRNA level at 60 uM preincubated for 1 hr followed by cerulein addition and measured after 8 hrs by Trisure-reagent based RT-PCR analysis; assay type: functional, cell-based; conditions: time 9.0 hrs; summary of the method: as §3
physchem = conditions: 1% DMSO/99% PBS buffer solution
[13] = AUClast in CD-1 mouse at 1 mg/kg, ip measured up to 24 hrs by LC-MS analysis; assay type: ADME, organism-based; design: route intraperitoneal, dose 1 mg/kg, time <=24; conditions: in vivo
Summary of the method: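 Single dose, 1 mg/kg, given to mice intravenously or intraperitoneally. Parameters are taken from the plasma concentration–time profile: T1/2, Tmax, Cmax, C0 (iv only), AUClast, AUCINF_obs, Vz and Cl. Bioavailability is derived from ip versus iv exposure.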

Sequence of Voltage-gated inwardly rectifying potassium channel KCNH2 (Q12809 whole entry): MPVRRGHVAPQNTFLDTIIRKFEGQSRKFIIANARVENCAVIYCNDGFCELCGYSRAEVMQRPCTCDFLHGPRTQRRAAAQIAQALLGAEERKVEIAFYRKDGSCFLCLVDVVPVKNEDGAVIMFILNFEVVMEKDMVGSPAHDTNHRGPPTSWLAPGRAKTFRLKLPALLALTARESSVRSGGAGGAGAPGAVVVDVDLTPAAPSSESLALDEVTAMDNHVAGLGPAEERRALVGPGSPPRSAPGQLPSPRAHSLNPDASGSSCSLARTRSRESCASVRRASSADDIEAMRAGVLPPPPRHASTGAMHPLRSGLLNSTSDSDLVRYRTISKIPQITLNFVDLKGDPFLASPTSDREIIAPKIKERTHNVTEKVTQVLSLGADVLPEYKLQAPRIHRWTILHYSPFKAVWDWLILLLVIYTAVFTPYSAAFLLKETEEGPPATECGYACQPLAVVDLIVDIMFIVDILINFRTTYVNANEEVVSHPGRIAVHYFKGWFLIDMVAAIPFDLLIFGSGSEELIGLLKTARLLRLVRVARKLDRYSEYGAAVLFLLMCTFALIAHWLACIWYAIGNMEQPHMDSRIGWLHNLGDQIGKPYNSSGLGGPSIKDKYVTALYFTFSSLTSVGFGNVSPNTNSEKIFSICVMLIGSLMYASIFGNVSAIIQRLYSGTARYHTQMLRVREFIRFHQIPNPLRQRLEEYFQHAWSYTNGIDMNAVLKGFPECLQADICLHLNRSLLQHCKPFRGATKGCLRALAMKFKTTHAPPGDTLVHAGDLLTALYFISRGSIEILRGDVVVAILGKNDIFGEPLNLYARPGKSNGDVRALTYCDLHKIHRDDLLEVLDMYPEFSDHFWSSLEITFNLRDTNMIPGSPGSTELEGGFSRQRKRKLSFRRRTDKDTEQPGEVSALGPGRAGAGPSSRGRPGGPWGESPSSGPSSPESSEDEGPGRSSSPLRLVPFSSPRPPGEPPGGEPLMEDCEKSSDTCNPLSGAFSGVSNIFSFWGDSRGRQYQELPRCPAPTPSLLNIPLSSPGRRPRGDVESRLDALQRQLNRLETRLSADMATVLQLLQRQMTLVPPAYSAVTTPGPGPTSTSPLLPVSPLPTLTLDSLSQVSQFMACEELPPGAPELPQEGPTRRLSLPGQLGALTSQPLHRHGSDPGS

| Compound | IC50 [1] | CC50 [2] | CC50 (THLE-2) | remaining at 1 h [3] | remaining at 1 h [4] | remaining at 1 h [5] | Selectivity ratio [6] | inhibition (INH) [7] | IC50 [8] | Activity (AR-42J cell line [9]) | Activity (AR-42J cell line [10]) | Activity (AR-42J cell line [11]) | Activity (AR-42J cell line [12]) | solubility kinetic at 2 h (physchem) | AUClast [13] |
| --- | --- | --- | --- | --- | --- | --- | --- | --- | --- | --- | --- | --- | --- | --- | --- |
| CC(=O)N1CCC(NC(=O)NC23CC4CC(CC(C4)O2)C3)CC1 | 92.3 nM | > 20000 nM | > 100000 nM | 88.8% | 80.5% | 85.1% | > 100 | Not Active | 3.3 nM | Active | Active | Active | Active | 59 µM (≈ 19 µg/mL) |  |
| CC(C)S(=O)(=O)N1CCC(NC(=O)NC23CC4CC(CC(C4)O2)C3)CC1 | 79.1 nM | > 20000 nM | > 100000 nM | 72.7% | 63.9% | 63.9% |  | Not Active | 1.9 nM | Active | Active | Active | Active | 34 µM (≈ 13.1 µg/mL) | 34.67 ng·h/mL |
